Columns and labels:
[1] = test system: Protocadherin-15 (Homo sapiens), Q96QU1 [R3X]; experiment: Effect on human PCDH15 R3X mutation translation level at 80 ug/ml
Method in brief: (§1)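 In vitro transcription-translation of a reporter plasmid carrying the PCDH15 R3X nonsense mutation (premature UGA C stop), with [35S]methionine and a range of drug concentrations. Products were resolved by SDS-PAGE and quantified by PhosphorImager. Suppression is the 35-kDa product as a share of total (35 + 25 kDa) protein. Translation level is total protein at each concentration relative to the drug-free reaction. Values are means of ≥3 independent experiments; sulfate salts were tested.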

Bacillus subtilis [2] = experiment: Antibacterial activity against Bacillus subtilis ATCC 6633 at 80 ug/ml; format: functional
[3] = test system: Protocadherin-15 (Homo sapiens), Q96QU1 [R3X]; experiment: Suppression of human PCDH15 R3X mutation at 80 ug/ml; method in brief: as §1
Escherichia coli [4] = experiment: Antibacterial activity against Escherichia coli ATCC 25922 at 80 ug/ml; format: functional
[5] = test system: Protocadherin-15 (Homo sapiens), Q96QU1 [R3X]; experiment: Effect on human PCDH15 R3X mutation translation level at 30 ug/ml; method in brief: as §1
Target sequence in this assay (Q96QU1 other isoform, or with tags, fused parts or gaps): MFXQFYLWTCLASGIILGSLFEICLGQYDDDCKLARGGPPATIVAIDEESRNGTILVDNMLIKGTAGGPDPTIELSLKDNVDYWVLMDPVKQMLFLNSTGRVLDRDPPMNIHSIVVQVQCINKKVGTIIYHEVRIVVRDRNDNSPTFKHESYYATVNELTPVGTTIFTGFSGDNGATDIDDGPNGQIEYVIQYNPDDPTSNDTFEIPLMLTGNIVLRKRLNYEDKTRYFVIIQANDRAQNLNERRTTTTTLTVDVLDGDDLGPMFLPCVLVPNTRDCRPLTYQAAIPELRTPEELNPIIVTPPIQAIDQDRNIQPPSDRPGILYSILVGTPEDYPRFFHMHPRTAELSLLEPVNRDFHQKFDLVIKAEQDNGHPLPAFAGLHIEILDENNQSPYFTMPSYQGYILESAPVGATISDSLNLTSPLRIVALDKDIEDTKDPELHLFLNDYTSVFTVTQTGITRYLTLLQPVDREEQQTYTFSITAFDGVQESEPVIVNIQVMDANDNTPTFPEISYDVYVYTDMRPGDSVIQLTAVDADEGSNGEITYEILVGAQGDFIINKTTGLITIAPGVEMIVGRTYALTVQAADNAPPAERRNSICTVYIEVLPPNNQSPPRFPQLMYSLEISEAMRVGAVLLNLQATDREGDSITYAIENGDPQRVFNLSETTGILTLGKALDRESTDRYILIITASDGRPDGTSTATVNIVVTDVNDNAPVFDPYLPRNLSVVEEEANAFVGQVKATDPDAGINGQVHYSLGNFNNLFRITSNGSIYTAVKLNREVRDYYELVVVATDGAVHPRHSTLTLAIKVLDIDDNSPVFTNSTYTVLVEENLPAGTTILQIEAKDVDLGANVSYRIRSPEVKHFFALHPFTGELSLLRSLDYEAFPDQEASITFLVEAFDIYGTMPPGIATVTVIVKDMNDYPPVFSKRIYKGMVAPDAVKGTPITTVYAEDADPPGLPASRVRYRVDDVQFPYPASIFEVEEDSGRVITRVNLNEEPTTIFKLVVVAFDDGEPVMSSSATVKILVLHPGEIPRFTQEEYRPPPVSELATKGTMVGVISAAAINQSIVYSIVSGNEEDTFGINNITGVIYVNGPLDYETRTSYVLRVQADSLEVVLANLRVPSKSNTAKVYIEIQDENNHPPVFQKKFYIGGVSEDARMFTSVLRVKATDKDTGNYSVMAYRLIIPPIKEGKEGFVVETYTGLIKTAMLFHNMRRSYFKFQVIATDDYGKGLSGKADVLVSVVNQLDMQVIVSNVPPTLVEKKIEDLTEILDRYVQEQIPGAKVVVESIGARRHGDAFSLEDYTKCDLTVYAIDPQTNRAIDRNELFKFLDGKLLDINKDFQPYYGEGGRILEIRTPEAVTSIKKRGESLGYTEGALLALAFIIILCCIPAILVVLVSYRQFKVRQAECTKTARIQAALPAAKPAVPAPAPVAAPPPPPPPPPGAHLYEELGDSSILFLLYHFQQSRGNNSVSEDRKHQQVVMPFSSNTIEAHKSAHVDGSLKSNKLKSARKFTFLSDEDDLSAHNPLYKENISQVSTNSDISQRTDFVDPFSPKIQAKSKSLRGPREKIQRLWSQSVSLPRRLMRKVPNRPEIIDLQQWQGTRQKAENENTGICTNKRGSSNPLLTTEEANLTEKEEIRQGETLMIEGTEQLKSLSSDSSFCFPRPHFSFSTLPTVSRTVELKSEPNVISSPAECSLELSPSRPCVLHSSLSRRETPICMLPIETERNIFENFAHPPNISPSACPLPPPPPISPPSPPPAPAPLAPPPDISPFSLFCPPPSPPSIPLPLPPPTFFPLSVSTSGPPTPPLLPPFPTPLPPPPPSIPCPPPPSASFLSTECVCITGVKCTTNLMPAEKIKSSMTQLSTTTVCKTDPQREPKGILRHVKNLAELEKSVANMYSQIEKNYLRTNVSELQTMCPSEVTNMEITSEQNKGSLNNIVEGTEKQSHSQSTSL

Escherichia coli [6] = experiment: Antibacterial activity against Escherichia coli ATCC 25922 at 30 ug/ml; format: functional, organism-based
[7] = test system: Protocadherin-15 (Homo sapiens), Q96QU1 [R3X]; experiment: Suppression of human PCDH15 R3X mutation at 30 ug/ml; method in brief: as §1
Target sequence in this assay (Q96QU1 other isoform, or with tags, fused parts or gaps): as above

Bacillus subtilis [8] = experiment: Antibacterial activity against Bacillus subtilis ATCC 6633 at 30 ug/ml; format: functional, organism-based
[9] = test system: Protocadherin-15 (Homo sapiens), Q96QU1 [R3X]; experiment: Suppression of human PCDH15 R3X mutation at 40 ug/ml
Method in brief: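 The PCDH15 R3X (UGA C) reporter is coupled-transcribed and translated in vitro in the presence of [35S]methionine, then run on SDS–PAGE with PhosphorImager quantification. Suppression is the fraction of the 35-kDa read-through product out of total protein (35-kDa plus 25-kDa truncated product). Values are averages of at least three independent experiments.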

Bacillus subtilis [10] = experiment: Antibacterial activity against Bacillus subtilis ATCC 6633 at 40 ug/ml; format: functional
[11] = test system: Protocadherin-15 (Homo sapiens), Q96QU1 [R3X]; experiment: Effect on human PCDH15 R3X mutation translation level at 40 ug/ml
Method in brief: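 Reporter plasmid carrying the PCDH15 R3X nonsense mutation (premature UGA C stop codon) is transcribed and translated in vitro with [35S]methionine and drug added. Products are resolved by SDS–PAGE and quantified by PhosphorImager. Translation level is total protein (35 + 25 kDa) at each drug concentration relative to total protein without drug. Values are means of at least three independent experiments.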

Escherichia coli [12] = experiment: Antibacterial activity against Escherichia coli ATCC 25922 at 40 ug/ml; format: functional
[13] = test system: Protocadherin-15 (Homo sapiens), Q96QU1 [R3X]; experiment: Suppression of human PCDH15 R3X mutation at 160 ug/ml; method in brief: as §1
Escherichia coli [14] = experiment: Antibacterial activity against Escherichia coli ATCC 25922 at 160 ug/ml; format: functional
[15] = test system: Protocadherin-15 (Homo sapiens), Q96QU1 [R3X]; experiment: Effect on human PCDH15 R3X mutation translation level at 160 ug/ml; method in brief: as §1
Bacillus subtilis [16] = experiment: Antibacterial activity against Bacillus subtilis ATCC 6633 at 160 ug/ml; format: functional

Row | Compound | Activity [1] [%] | MIC (Bacillus subtilis [2]) [µg/mL] | Activity [3] [%] | MIC (Escherichia coli [4]) [µg/mL] | further results
1 | N[C@H]1[C@@H](O[C@H]2[C@H](O)[C@@H](O)[C@H](N)C[C@@H]2N)O[C@H](CO)[C@@H](O)[C@@H]1O.O=S(=O)(O)O [PAROMAMINE SULFATE] | 74 | 128 | 6.2 | 512 | –
2 | GENTAMICIN SULFATE | – | – | – | – | Activity [5]: 40%; MIC (Escherichia coli [6]): 4 µg/mL; Activity [7]: 49%; MIC (Bacillus subtilis [8]): < 0.5 µg/mL
3 | NC[C@@H]1O[C@H](O[C@H]2[C@@H](O)[C@H](O[C@@H]3[C@@H](O)[C@H](N)C[C@H](N)[C@H]3O[C@H]3O[C@H](CO)[C@@H](O)[C@H](O)[C@H]3N)O[C@@H]2CO)[C@H](N)[C@@H](O)[C@@H]1O.O=S(=O)(O)O [PAROMOMYCIN SULFATE] | 74 | 128 | 6.2 | 512 | Activity [9]: 49%; MIC (Bacillus subtilis [10]): 8 µg/mL; Activity [11]: 40%; MIC (Escherichia coli [12]): 12 µg/mL
4 | N[C@H]1[C@@H](O[C@H]2[C@H](O[C@@H]3O[C@H](CO)[C@@H](O)[C@H]3O)[C@@H](O)[C@H](N)C[C@@H]2N)O[C@H](CO)[C@@H](O)[C@@H]1O.O=S(=O)(O)O | 100 | 64 | 1.3 | 256 | –
5 | NC[C@H]1O[C@@H](O[C@@H]2[C@@H](N)[C@@H](O[C@H]3[C@H](O)[C@@H](O)[C@H](N)C[C@@H]3N)O[C@H](CO)[C@H]2O)[C@H](O)[C@@H]1O.O=S(=O)(O)O | 98 | 48 | 2.9 | 192 | –
6 | NC[C@H]1O[C@@H](O[C@@H]2[C@@H](O)[C@H](N)C[C@H](N)[C@H]2O[C@H]2O[C@H](CO)[C@@H](O)[C@H](O)[C@H]2N)[C@H](O)[C@@H]1O.O=S(=O)(O)O | 72 | 48 | 21 | > 512 | –
7 | N[C@H]1[C@@H](O[C@H]2[C@H](O)[C@@H](O[C@H]3O[C@@H](CO)[C@H](O)[C@@H]3O)[C@H](N)C[C@@H]2N)O[C@H](CO)[C@@H](O)[C@@H]1O.O=S(=O)(O)O | 74 | 96 | 1.5 | 256 | –
8 | NC[C@@H]1O[C@H](O[C@@H]2[C@@H](O)[C@H](O[C@H]3O[C@H](CO)[C@@H](O)[C@H](O)[C@H]3N)[C@@H](N)C[C@H]2N)[C@@H](O)[C@H]1O.O=S(=O)(O)O | 75 | 192 | 4.4 | > 512 | –
9 | N[C@H]1[C@@H](O[C@H]2[C@H](O)[C@@H](O)[C@H](N)C[C@@H]2N)O[C@H](CO)[C@@H](O)[C@H]1N.O=S(=O)(O)O | 71 | 48 | 2 | 192 | –
10 | N[C@H]1[C@@H](O[C@H]2[C@H](O)[C@@H](O)[C@H](N)C[C@@H]2N)O[C@H](CO)[C@@H](O)[C@@H]1OCO[C@@H]1[C@@H](N)[C@@H](O[C@H]2[C@H](O)[C@@H](O)[C@H](N)C[C@@H]2N)O[C@H](CO)[C@H]1O.O=S(=O)(O)O | 22 | 48 | < 1 | 96 | –
11 | N[C@H]1[C@@H](O[C@H]2[C@H](O)[C@@H](O)[C@H](N)C[C@@H]2N)O[C@H](CO)[C@@H](O)[C@@H]1O[C@@H]1O[C@H](CO)[C@@H](O)[C@H]1O.O=S(=O)(O)O | – | – | – | – | Activity [13]: < 1%; MIC (Escherichia coli [14]): > 512 µg/mL; Activity [15]: 82%; MIC (Bacillus subtilis [16]): > 512 µg/mL

From ChEMBL document CHEMBL1146146, “Redesign of aminoglycosides for treatment of human genetic diseases caused by premature stop mutations” (2006)
